# Experiments:
# Assay type in all cases: functional
# Cavia porcellus [1] = assay: Bronchodilatory activity in Hartley guinea pig assessed as inhibition of acetylcholine-induced spasm at 3.2 mg/kg, iv administered 3 to 4 times at 15 mins interval starting 2 mins post challenge
# Summary of the method: (§1)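 Urethane-anesthetized (1.5 g/kg ip), gallamine-curarized Hartley guinea pigs (either sex, 250-500 g), ventilated at 60 strokes/min. Acetylcholine (40-150 μg/kg, 12-s iv infusions every 5 min) set to raise tracheal pressure 20-50 cm water. Compounds (sodium salts in water; esters in 10% aqueous ethanol) given iv over 1 min. Spasm amplitude expressed as % variation from control. ED50 from semilog regression; ≥4 animals.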
# Cavia porcellus [2] = assay: Bronchodilatory activity in iv dosed Hartley guinea pig assessed as inhibition of serotonin-induced spasm administered 3 to 4 times at 15 mins interval starting 2 mins post challenge
# Summary of the method: (§2)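 Serotonin (7.5-30 μg/kg iv, 12-s injections every 5 min) induced bronchospasm (20-50 cm water rise) in ventilated, urethane/gallamine-treated Hartley guinea pigs (250-500 g). After three matched control spasms, test agent was given iv over 1 min 2 min later, repeated at 15-min intervals, 3-4 log doses. Water was the vehicle for salts and 10% aqueous ethanol for esters. Intratracheal pressure was recorded; ED50 from semilog regression of % variation; ≥4 animals.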
# Cavia porcellus [3] = assay: Bronchodilatory activity in iv dosed Hartley guinea pig assessed as inhibition of histamine-induced spasm administered 3 to 4 times at 15 mins interval starting 2 mins post challenge
# Summary of the method: (§3)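 Hartley guinea pigs (either sex, 250-500 g) under urethane (1.5 g/kg ip) plus iv gallamine, artificially ventilated. Histamine was infused iv for 12 s every 5 min to raise tracheal pressure 20-50 cm water. Salts were given iv in water and esters in 10% aqueous ethanol, 3-4 log-spaced doses. Read-out was % variation in spasm amplitude versus control; ED50 (-50%) by semilog regression; ≥4 animals.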
# Cavia porcellus [4] = assay: Bronchodilatory activity in Hartley guinea pig assessed as inhibition of serotonin-induced spasm at 3.2 mg/kg, iv administered 3 to 4 times at 15 mins interval starting 2 mins post challenge; summary of the method: as §2
# Cavia porcellus [5] = assay: Bronchodilatory activity in Hartley guinea pig assessed as inhibition of histamine-induced spasm at 3.2 mg/kg, iv administered 3 to 4 times at 15 mins interval starting 2 mins post challenge; summary of the method: as §3
# Cavia porcellus [6] = assay: Bronchodilatory activity in iv dosed Hartley guinea pig assessed as lowest dose required for >/= 50% inhibition of histamine-induced spasm administered 3 to 4 times at 15 mins interval starting 2 mins post challenge; summary of the method: as §3
# Cavia porcellus [7] = assay: Bronchodilatory activity in iv dosed Hartley guinea pig assessed as inhibition of acetylcholine-induced spasm administered 3 to 4 times at 15 mins interval starting 2 mins post challenge; summary of the method: as §1
# Cavia porcellus [8] = assay: Bronchodilatory activity in iv dosed Hartley guinea pig assessed as lowest dose required for >/= 50% inhibition of serotonin-induced spasm administered 3 to 4 times at 15 mins interval starting 2 mins post challenge; summary of the method: as §2
# Cavia porcellus [9] = assay: Bronchodilatory activity in iv dosed Hartley guinea pig assessed as lowest dose required for >/= 50% inhibition of acetylcholine-induced spasm administered 3 to 4 times at 15 mins interval starting 2 mins post challenge; summary of the method: as §1
SMILES,inhibition in vivo at 3.2 mg/kg (Cavia porcellus [1]) [%],ED50 (Cavia porcellus [2]) [µg/kg],ED50 (Cavia porcellus [3]) [µg/kg],ED50 (Cavia porcellus [7]) [µg/kg],also measured
CCCCC(C)[C@H](O)/C=C/C1CCC(=O)[C@@H]1C/C=C\CCCC(=O)OCC (mixture of isomers),< 50,179000,65700,–,–
CCCCC(C)(C)[C@@H](O)/C=C/C1CCC(=O)[C@@H]1CCCCCC(C)C(=O)O (mixture of isomers),< 50,–,–,–,inhibition in vivo at 3.2 mg/kg (Cavia porcellus [4]): < 50%; inhibition in vivo at 3.2 mg/kg (Cavia porcellus [5]): < 50%
CCCCC(CC)[C@H](O)/C=C/C1CCC(=O)[C@@H]1CCCCCCC(=O)O (mixture of isomers),–,9.77,–,113,ED50 (Cavia porcellus [6]): 32 µg/kg
CCCCC(C)(C)[C@H](O)/C=C/C1CCC(=O)[C@@H]1CCCCCC(C(=O)OCC)c1ccccc1 (mixture of isomers),< 50,–,–,–,inhibition in vivo at 3.2 mg/kg (Cavia porcellus [4]): < 50%; inhibition in vivo at 3.2 mg/kg (Cavia porcellus [5]): < 50%
CCCCC(CC)[C@@H](O)/C=C/C1CCC(=O)[C@@H]1C/C=C\CCCC(=O)O (mixture of isomers),< 50,2.21e+09,–,–,inhibition in vivo at 3.2 mg/kg (Cavia porcellus [5]): < 50%
CCCCC(C)(C)[C@@H](O)/C=C/C1CCC(=O)[C@@H]1CCCCOCC(=O)OCC (mixture of isomers),–,209,194,349,–
CCCCC(C)[C@@H](O)/C=C/C1CCC(=O)[C@@H]1CCCCCCC(=O)OCC (mixture of isomers),–,99.3,–,396,ED50 (Cavia porcellus [6]): 32000 µg/kg
CCCCC(C)(C)[C@@H](O)/C=C/C1CCC(=O)[C@@H]1CCCCCCC(=O)O (mixture of isomers),–,19,107,135,–
CCCCC(C)(C)[C@@H](O)/C=C/C1CCC(=O)[C@@H]1CCCCCC(C(=O)O)c1ccccc1 (mixture of isomers),< 50,–,–,–,inhibition in vivo at 3.2 mg/kg (Cavia porcellus [4]): < 50%; inhibition in vivo at 3.2 mg/kg (Cavia porcellus [5]): < 50%
CCCCC(C)[C@@H](O)/C=C/C1CCC(=O)[C@@H]1C/C=C\CCCC(=O)OCC (mixture of isomers),–,9.65,1.37,> 320,–
CCCCC(CC)[C@@H](O)/C=C/C1CCC(=O)[C@@H]1CCCCCCC(=O)O (mixture of isomers),< 50,> 3.2,–,–,ED50 (Cavia porcellus [6]): 32 µg/kg
CCCCC(C)(C)[C@H](O)/C=C/C1CCC(=O)[C@@H]1CCCCOCC(=O)OCC (mixture of isomers),–,123,69.6,96.7,–
CCCCC(CC)[C@H](O)/C=C/C1CCC(=O)[C@@H]1C/C=C\CCCC(=O)O (mixture of isomers),< 50,79.1,–,–,inhibition in vivo at 3.2 mg/kg (Cavia porcellus [5]): < 50%
CCCCC[C@H](O)/C=C/C1CCC(=O)[C@@H]1CCCCCCC(=O)O (mixture of isomers),–,397,3.4,> 32,–
CCCCC(C)[C@H](O)/C=C/C1CCC(=O)[C@@H]1CCCCCCC(=O)O (mixture of isomers),–,346,–,> 320,ED50 (Cavia porcellus [6]): 320 µg/kg
CCCCC(C)[C@H](O)/C=C/C1CCC(=O)[C@@H]1CCCCCCC(=O)OCC (mixture of isomers),< 50,–,–,–,ED50 (Cavia porcellus [6]): 32000 µg/kg; ED50 (Cavia porcellus [8]): 320 µg/kg
CCCCC(C)(C)[C@H](O)/C=C/C1CCC(=O)[C@@H]1CCCCCCC(=O)O (mixture of isomers),–,25.9,4.17,42.9,–
CCCCC(C)(C)[C@H](O)/C=C/C1CCC(=O)[C@@H]1CCCCOCC(=O)O (mixture of isomers),–,185,–,550,–
CCCCC(C)(C)[C@H](O)/C=C/C1CCC(=O)[C@@H]1CCCCCC(C)C(=O)O (mixture of isomers),< 50,–,–,–,inhibition in vivo at 3.2 mg/kg (Cavia porcellus [4]): < 50%; inhibition in vivo at 3.2 mg/kg (Cavia porcellus [5]): < 50%
CCCCC[C@](C)(O)/C=C/C1CCC(=O)[C@@H]1CCCCOCC(=O)O (mixture of isomers),–,121,25.6,73.7,–
CCCCC(C)(C)[C@@H](O)/C=C/C1CCC(=O)[C@@H]1CCCCOCC(=O)O (mixture of isomers),–,–,373,558,ED50 (Cavia porcellus [8]): 32 µg/kg
CCCCC(CC)[C@H](O)/C=C/C1CCC(=O)[C@@H]1CCCCCCC(=O)OCC (mixture of isomers),–,1.11e+09,–,145,ED50 (Cavia porcellus [6]): 32 µg/kg
CCCCC[C@](C)(O)/C=C/C1CCC(=O)[C@@H]1CCCCOCC(=O)OCC (mixture of isomers),–,78.8,282,618,–
CCCCC(CC)[C@@H](O)/C=C/C1CCC(=O)[C@@H]1CCCCCCC(=O)OCC (mixture of isomers),< 50,1.74e+09,2.7e+09,–,–
CCCCC(C)[C@@H](O)/C=C/C1CCC(=O)[C@@H]1CCCCCCC(=O)O (mixture of isomers),–,7.01,73.2,9.89,–
CCCCC(C)(C)[C@H](O)/C=C/C1CCC(=O)[C@@H]1CCCCCC(C(=O)O)c1ccccc1 (mixture of isomers),< 50,–,–,–,inhibition in vivo at 3.2 mg/kg (Cavia porcellus [4]): < 50%; inhibition in vivo at 3.2 mg/kg (Cavia porcellus [5]): < 50%
CCCCC(C)(C)[C@@H](O)/C=C/C1CCC(=O)[C@@H]1CCCCCC(C(=O)OCC)c1ccccc1 (mixture of isomers),< 50,–,–,–,inhibition in vivo at 3.2 mg/kg (Cavia porcellus [4]): < 50%; inhibition in vivo at 3.2 mg/kg (Cavia porcellus [5]): < 50%
CCCCC(C)[C@@H](O)/C=C/C1CCC(=O)[C@@H]1C/C=C\CCCC(=O)O (mixture of isomers),–,39.9,2.99,87.5,–
CCCCC(C)[C@H](O)/C=C/C1CCC(=O)[C@@H]1C/C=C\CCCC(=O)O (mixture of isomers),–,1.35,108000,1.63,–
CCCCC[C@](C)(O)/C=C/C1CCC(=O)[C@@H]1CCCCCCC(=O)O (mixture of isomers),–,6.99,4.24,–,ED50 (Cavia porcellus [9]): 3.2 µg/kg

# Source: ChEMBL document CHEMBL3244401, “Prostaglandins and congeners. 15. Synthesis and bronchodilator activity of dl-11-deoxy-15- or 16-alkylprostaglandins” (1977)
